{
  "source": "ChEMBL document CHEMBL4261484",
  "about": "“Design, synthesis and anticonvulsant-analgesic activity of new N-[(phenoxy)alkyl]- and N-[(phenoxy)ethoxyethyl]aminoalkanols” (Medchemcomm, 2017)",
  "key": {"[1]": {"test_system": "Mus musculus", "assay": "Neurotoxicity in mouse assessed as motor impairment at 100 mg/kg, ip measured for one min by rotarod test", "type": "toxicity, organism-based", "settings": "in vivo, 1 min", "summary_of_the_method": "(§1)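 Mice trained on an accelerating rotarod, then tested at least 24 h later after ip pretreatment, on a rod turning at 10 rpm. Neurotoxicity was scored as failure to stay on the rod for one minute. Read-out is mice impaired over mice tested.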"}, "[2]": {"test_system": "Mus musculus", "assay": "Anticonvulsant activity in mouse assessed as protection against maximal electroshock-induced seizures at 100 mg/kg, ip", "type": "functional, organism-based", "summary_of_the_method": "(§2)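 Mice dosed ip; maximal seizures induced by auricular electroshock (25 mA, 500 V, 50 Hz, 0.2 s). Endpoint: hind-limb tonic extension; animals without it scored protected. Read-out is number protected over number tested.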"}, "[3]": {"test_system": "Mus musculus", "assay": "Anticonvulsant activity in mouse assessed as protection against maximal electroshock-induced seizures at 30 mg/kg, ip", "type": "functional, organism-based", "summary_of_the_method": "as §2"}, "[4]": {"test_system": "Mus musculus", "assay": "Toxicity in mouse at 100 mg/kg, ip measured during maximal electroshock seizure test", "type": "organism-based", "settings": "in vivo"}, "[5]": {"test_system": "Mus musculus", "assay": "Toxicity in mouse at 30 mg/kg, ip measured during maximal electroshock seizure test", "type": "organism-based", "settings": "in vivo"}, "[6]": {"test_system": "Mus musculus", "assay": "Neurotoxicity in mouse assessed as motor impairment at 30 mg/kg, ip measured for one min by rotarod test", "type": "toxicity, organism-based", "settings": "in vivo, 1 min", "summary_of_the_method": "as §1"}, "[7]": {"test_system": "Mus musculus", "assay": "Anticonvulsant activity in ip dosed mouse assessed as protection against maximal electroshock-induced seizures", "type": "functional", "summary_of_the_method": "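Mice were dosed ip. Maximal seizures were induced by auricular electrodes (25 mA, 500 V, 50 Hz, 0.2 s). Absence of hind-limb tonic extension counted as protection. […] Motor impairment was scored on a 10 rpm rotarod, giving TD50 the same way.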"}, "[8]": {"test_system": "Mus musculus", "assay": "Toxicity in mouse at 25 mg/kg, ip measured during maximal electroshock seizure test", "type": "organism-based", "settings": "in vivo"}, "[9]": {"assay": "Neurotoxicity in ip dosed mouse assessed as motor impairment measured for one min by rotarod test", "type": "toxicity, organism-based", "settings": "in vivo", "summary_of_the_method": "as §1"}, "[10]": {"assay": "Protection index, ratio of TD50 for neurotoxicity in ip dosed mouse by rotarod test to ED50 for anticonvulsant activity in mouse by maximal electroshock seizure test", "type": "toxicity, organism-based", "settings": "in vivo, read-out: Ratio TD50/ED50"}, "[11]": {"test_system": "Mus musculus", "assay": "Anticonvulsant activity in mouse assessed as current strength required to induce tonic hind-limb extension in 50% of the animals at 10 mg/kg, ip by maximal electroshock seizure threshold test (reference value: 6.05 to 8.13 mA)", "type": "functional"}, "[12]": {"test_system": "Mus musculus", "assay": "Anticonvulsant activity in mouse assessed as increase in electroconvulsive threshold at 10 mg/kg, ip by maximal electroshock seizure threshold test relative to control", "type": "functional"}, "[13]": {"test_system": "Mus musculus", "assay": "Anticonvulsant activity in mouse assessed as protection against subcutaneous pentylenetetrazole-induced seizures by measuring latency time of tonic seizures at 100 mg/kg, ip measured for 30 mins post pentylenetetrazole challenge at 0.5 hrs after compound dosing (reference value: 562.8 to 614.9 secs)", "type": "functional"}, "[14]": {"test_system": "Mus musculus", "assay": "Anticonvulsant activity in mouse assessed as protection against subcutaneous pentylenetetrazole-induced seizures at 100 mg/kg, ip measured for 30 mins post pentylenetetrazole challenge at 0.5 hrs after compound dosing relative to control", "type": "functional"}, "[15]": {"test_system": "Mus musculus", "assay": "Analgesic activity in mouse assessed as decrease in time of paw licking during phase 1 at 21 mg/kg, ip measured for 5 mins by formalin test relative to control", "type": "functional", "parameters": "scale not given: the % may be the effect or the level left", "summary_of_the_method": "(§3)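 Formalin test in mice: 20 μL of 5% formalin injected intraplantarly into the right hind paw. Each mouse was observed alone in a glass beaker for 30 min. Time (s) spent licking or biting the injected paw was recorded at 0–5 min (acute phase) and 15–30 min (inflammatory phase).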"}, "[16]": {"test_system": "Mus musculus", "assay": "Analgesic activity in mouse assessed as decrease in time of paw licking during phase 2 at 21 mg/kg, ip measured for 15 to 30 mins by formalin test relative to control", "type": "functional", "parameters": "scale not given: the % may be the effect or the level left", "summary_of_the_method": "as §3"}, "[17]": {"test_system": "Mus musculus", "assay": "Toxicity in mouse assessed as effect on spontaneous activity at 21 mg/kg, ip measured for 30 mins by photoresistor actometer relative to control", "type": "organism-based", "settings": "in vivo, 0.5 h", "summary_of_the_method": "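Mice dosed ip; locomotor activity by photoresistor actometers counting light-beam interruptions. Each mouse was habituated 30 min in a cage, then crossings were counted over a 30 min session. Data are mean ± SEM and % change vs control; unpaired t test.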"}, "[18]": {"test_system": "Mus musculus", "assay": "Neurotoxicity in mouse assessed as motor impairment by measuring time of escaping from chimney at 21 mg/kg, ip measured for 60 secs (reference value: 8.87 +/- 1.79 secs)", "type": "toxicity, organism-based", "settings": "in vivo, 1 min", "summary_of_the_method": "(§4)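 Mice dosed ip; trained, selected animals placed in a horizontal tube 25 cm long and 2.5 cm in diameter, then tube reversed so mice must climb out backward. Read-outs: escape time (s) ± SEM and % animals losing coordination versus control. Unpaired t test.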"}, "[19]": {"test_system": "Mus musculus", "assay": "Neurotoxicity in mouse assessed as motor impairment by measuring loss of coordination at 21 mg/kg, ip measured for 60 secs by chimney test relative to control", "type": "toxicity, organism-based", "settings": "in vivo, 1 min", "summary_of_the_method": "as §4"}, "[20]": {"test_system": "HepG2", "assay": "Cytotoxicity against human HepG2 cells assessed as effect on cell viability at 10 to 250 uM after 24 hrs by MTT assay", "type": "cell-based", "settings": "hepg2, 24 h", "summary_of_the_method": "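HepG2 cells grown in MEM with 10% FBS (37 °C, 5% CO2) and seeded at 1 × 10^4. After overnight culture, exposed to 10–250 μM for 24 h. MTT for 3 h, formazan dissolved, OD 570 nm. Viability is % of control ± SEM from three independent experiments.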"}, "[21]": {"test_system": "HepG2", "assay": "Cytotoxicity against human HepG2 cells assessed as effect on cell viability at 10 to 250 uM after 24 hrs by neutral red assay", "type": "cell-based", "settings": "hepg2, 24 h", "summary_of_the_method": "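HepG2 cells seeded at 5 × 10^4 per well, then after 24 h given medium with 10–250 μM for 24 h. Viability by neutral red staining, OD 570 nm. Results are % of control ± SEM, three independent experiments.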"}, "[22]": {"assay": "Cytotoxicity against mouse CRL-2541 cells assessed as effect on cell viability at 10 to 250 uM after 24 hrs by MTT assay", "type": "cell-based"}},
  "note": "The source made the active and inactive calls.",
  "data": [
    {"smiles": "Cc1cccc(Cl)c1OCCCCN[C@@H](C)CO", "values": [
      {"measurement": "Activity", "setting": "[1]", "value": "Toxic"}
    ]},
    {"smiles": "Cc1ccc(Cl)c(OCCN[C@H]2CC[C@H](O)CC2)c1", "values": [
      {"measurement": "Activity", "setting": "[1]", "value": "Toxic"}
    ]},
    {"smiles": "Cc1ccc(Cl)c(OCCCCNC(C)CO)c1", "note": "(racemic)", "values": [
      {"measurement": "Activity", "setting": "[2]", "value": "Active"},
      {"measurement": "Activity", "setting": "[3]", "value": "inactive"},
      {"measurement": "Activity", "setting": "[4]", "value": "Non-Toxic"},
      {"measurement": "Activity", "setting": "[5]", "value": "Non-Toxic"},
      {"measurement": "Activity", "setting": "[1]", "value": "Toxic"},
      {"measurement": "Activity", "setting": "[6]", "value": "Non-Toxic"}
    ]},
    {"smiles": "Cc1ccc(Cl)c(OCCOCCN2CCC(O)CC2)c1", "values": [
      {"measurement": "Activity", "setting": "[2]", "value": "Active"},
      {"measurement": "Activity", "setting": "[3]", "value": "inactive"},
      {"measurement": "Activity", "setting": "[4]", "value": "Non-Toxic"},
      {"measurement": "Activity", "setting": "[6]", "value": "Non-Toxic"}
    ]},
    {"smiles": "CC(C)NCC(O)COc1cccc2ccccc12", "note": "(configuration not stated) [PROPRANOLOL]", "values": [
      {"measurement": "ED50", "setting": "[7]", "value": 15, "unit": "mg/kg"}
    ]},
    {"smiles": "Cc1cccc(C)c1OCCCCNCC(C)O", "note": "(racemic)", "values": [
      {"measurement": "Activity", "setting": "[2]", "value": "Active"},
      {"measurement": "Activity", "setting": "[4]", "value": "Non-Toxic"},
      {"measurement": "Activity", "setting": "[5]", "value": "Non-Toxic"},
      {"measurement": "Activity", "setting": "[8]", "value": "Non-Toxic"},
      {"measurement": "ED50", "setting": "[7]", "value": 27.1, "unit": "mg/kg"},
      {"measurement": "TD50 at 1 min", "setting": "[9]", "value": 43.3, "unit": "mg/kg"},
      {"measurement": "selectivity ratio", "setting": "[10]", "value": 1.6}
    ]},
    {"smiles": "CC[C@@H](CO)NCCOc1c(C)cccc1C", "values": [
      {"measurement": "selectivity ratio", "setting": "[10]", "value": 4.55}
    ]},
    {"smiles": "Cc1cc(C)c(OCCCN2CCC(O)CC2)c(C)c1", "values": [
      {"measurement": "Activity", "setting": "[2]", "value": "Active"},
      {"measurement": "Activity", "setting": "[4]", "value": "Non-Toxic"},
      {"measurement": "Activity", "setting": "[11]", "value": 9.15, "unit": "mA"},
      {"measurement": "Activity", "setting": "[12]", "value": 12.55, "unit": "%"},
      {"measurement": "Time", "setting": "[13]", "value": 275.4, "unit": "s"},
      {"measurement": "Activity", "setting": "[14]", "value": "inactive"},
      {"measurement": "Activity", "setting": "[15]", "value": 27.01, "unit": "%"},
      {"measurement": "Activity", "setting": "[16]", "value": 4.87, "unit": "%"},
      {"measurement": "Activity", "setting": "[17]", "value": 19.76, "unit": "%"},
      {"measurement": "Time", "setting": "[18]", "value": 6.5, "unit": "s"},
      {"measurement": "Activity", "setting": "[19]", "value": 0, "unit": "%"},
      {"measurement": "Activity", "setting": "[20]", "value": "Non-Toxic"},
      {"measurement": "Activity", "setting": "[21]", "value": "Non-Toxic"},
      {"measurement": "Activity", "setting": "[22]", "value": "Non-Toxic"}
    ]},
    {"smiles": "CCC(O)CNCCOCCOc1cc(Cl)ccc1C", "note": "(racemic)", "values": [
      {"measurement": "Activity", "setting": "[2]", "value": "Active"},
      {"measurement": "Activity", "setting": "[3]", "value": "inactive"},
      {"measurement": "Activity", "setting": "[4]", "value": "Non-Toxic"},
      {"measurement": "Activity", "setting": "[5]", "value": "Non-Toxic"},
      {"measurement": "Activity", "setting": "[1]", "value": "Toxic"}
    ]},
    {"smiles": "Cc1cccc(C)c1OCC(C)N", "note": "(configuration not stated) [MEXILETINE]", "values": [
      {"measurement": "ED50", "setting": "[7]", "value": 20, "unit": "mg/kg"}
    ]},
    {"smiles": "Cc1ccc(Cl)c(OCCCCN[C@H](C)CO)c1", "values": [
      {"measurement": "Activity", "setting": "[2]", "value": "Active"},
      {"measurement": "Activity", "setting": "[3]", "value": "inactive"},
      {"measurement": "Activity", "setting": "[4]", "value": "Non-Toxic"},
      {"measurement": "Activity", "setting": "[5]", "value": "Non-Toxic"},
      {"measurement": "Activity", "setting": "[1]", "value": "Toxic"},
      {"measurement": "Activity", "setting": "[6]", "value": "Non-Toxic"}
    ]}
  ]
}
